Converted amounts (≈) assume the structure as drawn.
Legend:
Assay type in all cases: functional
Candida albicans [1] = test: Antifungal activity against Candida albicans ATCC 44859 after 24 hrs by broth microdilution method; conditions: ATCC 44859, 24 h
Candida albicans [2] = test: Antifungal activity against Candida albicans ATCC 44859 after 48 hrs by broth microdilution method; conditions: ATCC 44859, 48 h
Candida tropicalis [3] = test: Antifungal activity against Candida tropicalis 156 after 24 hrs by broth microdilution method; conditions: Candida tropicalis, 156, 24 h
Candida tropicalis [4] = test: Antifungal activity against Candida tropicalis 156 after 48 hrs by broth microdilution method; conditions: Candida tropicalis, 156, 48 h
Pichia kudriavzevii [5] = test: Antifungal activity against Candida krusei E28 after 24 hrs by broth microdilution method; conditions: E28, 24 h
Pichia kudriavzevii [6] = test: Antifungal activity against Candida krusei E28 after 48 hrs by broth microdilution method; conditions: E28, 48 h
Nakaseomyces glabratus [7] = test: Antifungal activity against Candida glabrata 20/I after 24 hrs by broth microdilution method
Nakaseomyces glabratus [8] = test: Antifungal activity against Candida glabrata 20/I after 48 hrs by broth microdilution method
Trichosporon beigelii [9] = test: Antifungal activity against Trichosporon beigelii 1188 after 24 hrs by broth microdilution method; conditions: Trichosporon beigelii, 1188, 24 h
Trichosporon beigelii [10] = test: Antifungal activity against Trichosporon beigelii 1188 after 48 hrs by broth microdilution method; conditions: Trichosporon beigelii, 1188, 48 h
Aspergillus fumigatus [11] = test: Antifungal activity against Aspergillus fumigatus 231 after 24 hrs by broth microdilution method; conditions: Aspergillus fumigatus, 231, 24 h
Aspergillus fumigatus [12] = test: Antifungal activity against Aspergillus fumigatus 231 after 48 hrs by broth microdilution method; conditions: Aspergillus fumigatus, 231, 48 h
Lichtheimia corymbifera [13] = test: Antifungal activity against Absidia corymbifera 272 after 24 hrs by broth microdilution method; conditions: Lichtheimia corymbifera, 272, 24 h
Lichtheimia corymbifera [14] = test: Antifungal activity against Absidia corymbifera 272 after 48 hrs by broth microdilution method; conditions: Lichtheimia corymbifera, 272, 48 h
[15] = system: Trichophyton mentagrophytes; test: Antifungal activity against Trichophyton mentagrophytes after 24 hrs by broth microdilution method
[16] = system: Trichophyton mentagrophytes; test: Antifungal activity against Trichophyton mentagrophytes after 48 hrs by broth microdilution method
Enterococcus sp. [17] = test: Antibacterial activity against Enterococcus sp. J14365/08 after 48 hrs by broth microdilution method; conditions: J14365/08, 48 h
Summary of the method: (§1)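 Broth microdilution following […], with twofold compound dilutions in Mueller-Hinton bouillon. Incubated 24 and 48 h at 35 °C in the dark in a humid atmosphere. MIC (IC80) was taken as ≥80% growth reduction versus control, read visually and photometrically.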

Escherichia coli [18] = test: Antibacterial activity against Escherichia coli CCM 4517 after 24 hrs by broth microdilution method; conditions: CCM 4517, 24 h; summary of the method: as §1
Escherichia coli [19] = test: Antibacterial activity against Escherichia coli CCM 4517 after 48 hrs by broth microdilution method; conditions: CCM 4517, 48 h; summary of the method: as §1
Klebsiella pneumoniae [20] = test: Antibacterial activity against Klebsiella pneumoniae D11750/08 after 24 hrs by broth microdilution method; conditions: D11750/08, 24 h; summary of the method: as §1
Klebsiella pneumoniae [21] = test: Antibacterial activity against Klebsiella pneumoniae D11750/08 after 48 hrs by broth microdilution method; conditions: D11750/08, 48 h; summary of the method: as §1
[22] = system: Mycobacterium tuberculosis; test: Antimycobacterial activity against drug-sensitive Mycobacterium tuberculosis
Mycobacterium avium [23] = test: Antimycobacterial activity against Mycobacterium avium
Mycobacterium kansasii [24] = test: Antimycobacterial activity against Mycobacterium kansasii
[25] = system: Mycobacterium tuberculosis; test: Antimycobacterial activity against Mycobacterium tuberculosis H37Rv 331/88 after 14 days by micromethod; conditions: H37Rv 331/88, 336 h
Summary of the method: (§2)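 Micromethod in Sula semisynthetic medium, with compounds added as DMSO solutions at 1000, 500, 250, 125, 62, 32, 16, 8, 4, 2, 1, 0.5, 0.25. Inoculum dilutions: H37Rv 10^-3; M. avium 330/88 10^-5; M. kansasii 235/80 10^-4; M. kansasii 6509/96 10^-5. Incubated at 37 °C, read at 14 and 21 days, and at 7 days for M. kansasii. MIC was the lowest concentration inhibiting growth.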

[26] = system: Mycobacterium tuberculosis; test: Antimycobacterial activity against Mycobacterium tuberculosis H37Rv 331/88 after 21 days by micromethod; conditions: H37Rv 331/88, 504 h; summary of the method: as §2
Mycobacterium avium [27] = test: Antimycobacterial activity against multidrug-resistant Mycobacterium avium 330/88 after 14 days by micromethod; conditions: 330/88, 336 h; summary of the method: as §2
Mycobacterium avium [28] = test: Antimycobacterial activity against multidrug-resistant Mycobacterium avium 330/88 after 21 days by micromethod; conditions: 330/88, 504 h; summary of the method: as §2
Mycobacterium kansasii [29] = test: Antimycobacterial activity against Mycobacterium kansasii 235/80 after 7 days by micromethod; conditions: 235/80, 168 h; summary of the method: as §2
Mycobacterium kansasii [30] = test: Antimycobacterial activity against Mycobacterium kansasii 235/80 after 14 days by micromethod; conditions: 235/80, 336 h; summary of the method: as §2
Mycobacterium kansasii [31] = test: Antimycobacterial activity against Mycobacterium kansasii 235/80 after 21 days by micromethod; conditions: 235/80, 504 h; summary of the method: as §2
Mycobacterium kansasii [32] = test: Antimycobacterial activity against Mycobacterium kansasii 6509/96 after 7 days by micromethod; conditions: 6509/96, 168 h; summary of the method: as §2
Mycobacterium kansasii [33] = test: Antimycobacterial activity against Mycobacterium kansasii 6509/96 after 14 days by micromethod; conditions: 6509/96, 336 h; summary of the method: as §2
Mycobacterium kansasii [34] = test: Antimycobacterial activity against Mycobacterium kansasii 6509/96 after 21 days by micromethod; conditions: 6509/96, 504 h; summary of the method: as §2
Staphylococcus aureus [35] = test: Antibacterial activity against Staphylococcus aureus CCM 4516/08 after 24 hrs by broth microdilution method; conditions: CCM 4516/08, 24 h; summary of the method: as §1
Staphylococcus aureus [36] = test: Antibacterial activity against Staphylococcus aureus CCM 4516/08 after 48 hrs by broth microdilution method; conditions: CCM 4516/08, 48 h; summary of the method: as §1
Staphylococcus aureus [37] = test: Antibacterial activity against methicillin-resistant Staphylococcus aureus H5996/08 after 24 hrs by broth microdilution method; conditions: H5996/08, 24 h; summary of the method: as §1
Staphylococcus aureus [38] = test: Antibacterial activity against methicillin-resistant Staphylococcus aureus H5996/08 after 48 hrs by broth microdilution method; conditions: H5996/08, 48 h; summary of the method: as §1
[39] = system: Staphylococcus epidermidis; test: Antibacterial activity against Staphylococcus epidermidis H6966/08 after 24 hrs by broth microdilution method; conditions: H6966/08, 24 h; summary of the method: as §1
[40] = system: Staphylococcus epidermidis; test: Antibacterial activity against Staphylococcus epidermidis H6966/08 after 48 hrs by broth microdilution method; conditions: H6966/08, 48 h; summary of the method: as §1
Enterococcus sp. [41] = test: Antibacterial activity against Enterococcus sp. J14365/08 after 24 hrs by broth microdilution method; conditions: J14365/08, 24 h; summary of the method: as §1

Question: How did the MIC (Candida albicans [1]) turn out when `OC(Cn1cncn1)(Cn1cncn1)c1ccc(F)cc1F` [FLUCONAZOLE] was run?
Answer: Its MIC is 0.06 µM (≈ 0.0184 µg/mL).

Question: And the MIC (Candida albicans [2])?
Answer: The MIC was 0.12 µM (≈ 0.0368 µg/mL).

Question: What about the MIC (Candida tropicalis [3]) of the same molecule?
Answer: Its MIC is 0.12 µM (≈ 0.0368 µg/mL).

Question: And the MIC (Candida tropicalis [4])?
Answer: The MIC was greater than 125 µM.

Question: What about the MIC (Pichia kudriavzevii [5]) of the same molecule?
Answer: Its MIC is 3.91 µM (≈ 1.2 µg/mL).

Question: And the MIC (Pichia kudriavzevii [6])?
Answer: The MIC was 15.6 µM (≈ 4.78 µg/mL).

Question: And the MIC (Nakaseomyces glabratus [7])?
Answer: Its MIC is 0.98 µM (≈ 0.3 µg/mL).

Question: What about the MIC (Nakaseomyces glabratus [8]) of the same molecule?
Answer: The MIC was 3.91 µM (≈ 1.2 µg/mL).

Question: And the MIC (Trichosporon beigelii [9])?
Answer: Its MIC is 0.24 µM (≈ 0.0735 µg/mL).

Question: And the MIC (Trichosporon beigelii [10])?
Answer: The MIC was 0.48 µM (≈ 0.147 µg/mL).

Question: And the MIC (Aspergillus fumigatus [11])?
Answer: Its MIC is greater than 125 µM.

Question: And the MIC (Aspergillus fumigatus [12])?
Answer: The MIC was greater than 125 µM.

Question: What about the MIC (Lichtheimia corymbifera [13]) of the same molecule?
Answer: Its MIC is greater than 125 µM.

Question: And the MIC (Lichtheimia corymbifera [14])?
Answer: The MIC was greater than 125 µM.

Question: And the MIC [15]?
Answer: The MIC was 1.95 µM (≈ 0.597 µg/mL).

Question: And the MIC [16]?
Answer: The MIC was 3.91 µM (≈ 1.2 µg/mL).

Question: With `CC(=O)N[C@@H](Cc1ccccc1)C(=O)Oc1cc(Cl)ccc1C(=O)Nc1ccc(Cl)c(Cl)c1` as the molecule, how does the MIC (Enterococcus sp. [17]) read?
Answer: The MIC was greater than 125 µM.

Question: What about the MIC (Escherichia coli [18]) of the same molecule?
Answer: Its MIC is 125 µM (≈ 63.2 µg/mL).

Question: And the MIC (Escherichia coli [19])?
Answer: Its MIC is greater than 125 µM.

Question: And the MIC (Klebsiella pneumoniae [20])?
Answer: Its MIC is greater than 125 µM.

Question: What about the MIC (Klebsiella pneumoniae [21]) of the same molecule?
Answer: Its MIC is greater than 125 µM.

Question: And the MIC (Candida albicans [1])?
Answer: The MIC was 125 µM (≈ 63.2 µg/mL).

Question: What about the MIC (Candida albicans [2]) of the same molecule?
Answer: Its MIC is greater than 125 µM.

Question: And the MIC (Candida tropicalis [3])?
Answer: The MIC was 125 µM (≈ 63.2 µg/mL).

Question: What about the MIC (Candida tropicalis [4]) of the same molecule?
Answer: Its MIC is greater than 125 µM.

Question: And the MIC (Pichia kudriavzevii [5])?
Answer: The MIC was greater than 125 µM.

Question: What about the MIC (Pichia kudriavzevii [6]) of the same molecule?
Answer: The MIC was greater than 125 µM.

Question: And the MIC (Nakaseomyces glabratus [7])?
Answer: Its MIC is greater than 125 µM.

Question: What about the MIC (Nakaseomyces glabratus [8]) of the same molecule?
Answer: Its MIC is greater than 125 µM.

Question: What about the MIC (Trichosporon beigelii [9]) of the same molecule?
Answer: The MIC was 125 µM (≈ 63.2 µg/mL).

Question: What about the MIC (Trichosporon beigelii [10]) of the same molecule?
Answer: The MIC was greater than 125 µM.

Question: And the MIC (Aspergillus fumigatus [11])?
Answer: The MIC was 125 µM (≈ 63.2 µg/mL).

Question: And the MIC (Aspergillus fumigatus [12])?
Answer: The MIC was greater than 125 µM.

Question: What about the MIC (Lichtheimia corymbifera [13]) of the same molecule?
Answer: The MIC was 125 µM (≈ 63.2 µg/mL).

Question: And the MIC (Lichtheimia corymbifera [14])?
Answer: The MIC was greater than 125 µM.

Question: What about the MIC [15] of the same molecule?
Answer: Its MIC is 62.5 µM (≈ 31.6 µg/mL).

Question: And the MIC [16]?
Answer: The MIC was greater than 125 µM.

Question: What about the MIC [22] of the same molecule?
Answer: The MIC was 1 µM (≈ 0.506 µg/mL).

Question: What about the MIC (Mycobacterium avium [23]) of the same molecule?
Answer: Its MIC is 1 µM (≈ 0.506 µg/mL).

Question: And the MIC (Mycobacterium kansasii [24])?
Answer: The MIC was 1 µM (≈ 0.506 µg/mL).

Question: What about the MIC [25] of the same molecule?
Answer: Its MIC is 2 µM (≈ 1.01 µg/mL).

Question: And the MIC [26]?
Answer: Its MIC is 2 µM (≈ 1.01 µg/mL).

Question: And the MIC (Mycobacterium avium [27])?
Answer: The MIC was 8 µM (≈ 4.05 µg/mL).

Question: And the MIC (Mycobacterium avium [28])?
Answer: Its MIC is 16 µM (≈ 8.09 µg/mL).

Question: What about the MIC (Mycobacterium kansasii [29]) of the same molecule?
Answer: Its MIC is 4 µM (≈ 2.02 µg/mL).

Question: What about the MIC (Mycobacterium kansasii [30]) of the same molecule?
Answer: Its MIC is 4 µM (≈ 2.02 µg/mL).

Question: What about the MIC (Mycobacterium kansasii [31]) of the same molecule?
Answer: Its MIC is 4 µM (≈ 2.02 µg/mL).

Question: And the MIC (Mycobacterium kansasii [32])?
Answer: Its MIC is 1 µM (≈ 0.506 µg/mL).

Question: And the MIC (Mycobacterium kansasii [33])?
Answer: The MIC was 2 µM (≈ 1.01 µg/mL).

Question: And the MIC (Mycobacterium kansasii [34])?
Answer: The MIC was 4 µM (≈ 2.02 µg/mL).

Question: And the MIC (Staphylococcus aureus [35])?
Answer: The MIC was 125 µM (≈ 63.2 µg/mL).

Question: And the MIC (Staphylococcus aureus [36])?
Answer: Its MIC is greater than 125 µM.

Question: What about the MIC (Staphylococcus aureus [37]) of the same molecule?
Answer: Its MIC is 125 µM (≈ 63.2 µg/mL).

Question: What about the MIC (Staphylococcus aureus [38]) of the same molecule?
Answer: The MIC was greater than 125 µM.

Question: And the MIC [39]?
Answer: The MIC was 125 µM (≈ 63.2 µg/mL).

Question: What about the MIC [40] of the same molecule?
Answer: Its MIC is greater than 125 µM.

Question: What about the MIC (Enterococcus sp. [41]) of the same molecule?
Answer: Its MIC is 125 µM (≈ 63.2 µg/mL).

Reference: ChEMBL document CHEMBL1629494, “New amino acid esters of salicylanilides active against MDR-TB and other microbes” (Eur J Med Chem, 2010)
